Test results from ChEMBL document CHEMBL5247600, “Rational design of metabolically stable HDAC inhibitors: An overhaul of trifluoromethyl ketones” (Eur J Med Chem, 2022).
Values belong to the compound of their own block, whether it stands above or below them. Active and inactive are the calls of the source. The rule behind the calls is not given here.

Legend:
HCT-116 [1] = experiment: Anticancer activity against human HCT-116 cells assessed as cell growth inhibition incubated for 3 days by methylene blue staining based colorimetric assay; format: functional; conditions: HCT-116, 72 h
[2] = Metabolic stability in human Liver S9 fraction assessed as disappearance of compound and measured after 15 mins by LC-ESI-MS analysis; format: ADME, subcellular
How it was run: (§1)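 Human liver S9 fraction assay. Substrate 0.02 mM, 0.1 M buffer and 1 mM NADPH preincubated 10 min at 37 °C, then S9 (0.5 mg) added in 1 mL total; run in duplicate. Aliquots taken every 15 min or at 1 h and 2 h, residue taken up in methanol, diluted 1:1 with water and analysed by LC-ESI-MS tracking M+1 ions.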

[3] = Metabolic stability in human Liver S9 fraction assessed as metabolite TFMA 90 formation and measured for 30 mins by LC-ESI-MS analysis; format: ADME, subcellular; conditions: s9, 0.5 h; how it was run: as §1
[4] = system: Panel NCI-60 (60 carcinoma cell lines); experiment: Anticancer activity against human Panel NCI-60 (60 carcinoma cell lines) cells assessed as cell growth inhibition at 10 uM incubated for 3 days by methylene blue staining based colorimetric assay relative to control; format: functional; set-up: scale not given: the % may be the effect or the level left; conditions: time 3 day
How it was run: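 NCI-60 one-dose screen at a single concentration of 10 μM. Read-out is mean growth percentage across the panel; positive values denote cytostatic activity and negative values cytotoxicity.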

[5] = system: Panel NCI-60 (60 carcinoma cell lines); experiment: Anticancer activity against human Panel NCI-60 (60 carcinoma cell lines) cells assessed as cell growth inhibition incubated for 3 days by methylene blue staining based colorimetric assay relative to control; format: functional; conditions: 72 h, time 3 day
How it was run: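 NCI-60 five-dose screen at five concentrations. TGI is the concentration giving total growth inhibition.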

[6] = system: Panel NCI-60 (60 carcinoma cell lines); experiment: Anticancer activity against human Panel NCI-60 (60 carcinoma cell lines) cells assessed as total cell growth inhibition incubated for 3 days by methylene blue staining based colorimetric assay relative to control; format: functional; conditions: 72 h, time 3 day
How it was run: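 NCI-60 five-dose screen at five concentrations. […] TGI is the concentration giving total growth inhibition.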

[7] = Metabolic stability in human Liver S9 fraction assessed as disappearance of compound and measured after 2 hrs by LC-ESI-MS analysis; format: ADME, subcellular; conditions: s9, 2 h; how it was run: as §1
NCI-H522 [8] = experiment: cells; format: functional, cell-based; conditions: Homo sapiens, NCI-H522, 72 h
HT-1080 = experiment: Anticancer activity against human HT-1080 cells assessed as cell growth inhibition incubated for 3 days by methylene blue staining based colorimetric assay; format: functional; conditions: HT-1080, 72 h
How it was run: (§2)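 Cells kept in DMEM with 10% calf or fetal bovine serum plus penicillin/streptomycin (1000 U/ml each) at 37 °C, 5% CO2. Seeded at 5000/well (n = 3), treated next day, then after 3 days fixed/stained 30 min at room temperature with methylene blue saturated in 50% ethanol.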

HeLa = experiment: cells; format: functional, cell-based; conditions: Homo sapiens, 72 h
U2OS = experiment: Anticancer activity against human U2OS cells assessed as cell growth inhibition incubated for 3 days by methylene blue staining based colorimetric assay; format: functional; conditions: 72 h; how it was run: as §2
MDA-MB-468 = experiment: cells; format: functional, cell-based; conditions: Homo sapiens, MDA-MB-468, 72 h
MDA-MB-231 = experiment: Anticancer activity against human MDA-MB-231 cells assessed as cell growth inhibition incubated for 3 days by methylene blue staining based colorimetric assay; format: functional; conditions: MDA-MB-231, 72 h; how it was run: as §2
HCT-116 [9] = experiment: Induction of apoptosis in human HCT116 cells assessed as increase in cleaved PARP1 level at 4 to 8 uM incubated for 24 hrs by Western blot analysis; format: functional, cell-based; conditions: dose 4-8 µM
How it was run: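 HCT116 cells treated 24 h at the indicated concentrations. Lysates normalized by BCA, run on 12.5% SDS-PAGE and transferred to PVDF. Blocked 1 h in 5% milk/PBST, primary antibody against cleaved PARP overnight at 4 °C, then HRP secondary 1:10 000 and ECL detection.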

HCT-116 [10] = experiment: Anticancer activity against human HCT-116 cells assessed as cell survival rate incubated for 3 days by methylene blue staining based colorimetric assay; format: functional; conditions: HCT-116, 72 h; how it was run: as §2
NCI-H522 [11] = experiment: Anticancer activity against human NCI-H522 cells assessed as cell survival rate incubated for 3 days by methylene blue staining based colorimetric assay; format: functional; conditions: NCI-H522, 72 h; how it was run: as §2
[12] = Cytotoxicity against human RPE cells assessed as cell survival rate incubated for 3 days by methylene blue staining based colorimetric assay; format: toxicity; how it was run: as §2
[13] = Cytotoxicity against human WI-38 cells assessed as cell survival rate incubated for 3 days by methylene blue staining based colorimetric assay; format: toxicity; how it was run: as §2
HCT-116 [14] = experiment: Anticancer activity against human HCT-116 cells assessed as cell survival rate at 30 uM incubated for 3 days by methylene blue staining based colorimetric assay; format: functional; conditions: time 3 day; how it was run: as §2
NCI-H522 [15] = experiment: Anticancer activity against human NCI-H522 cells assessed as cell survival rate at 30 uM incubated for 3 days by methylene blue staining based colorimetric assay; format: functional; conditions: time 3 day; how it was run: as §2
[16] = Cytotoxicity against human RPE cells assessed as cell survival rate at 30 uM incubated for 3 days by methylene blue staining based colorimetric assay; format: toxicity; conditions: time 3 day, read-out: Activity; how it was run: as §2
[17] = Cytotoxicity against human WI-38 cells assessed as cell survival rate at 30 uM incubated for 3 days by methylene blue staining based colorimetric assay; format: toxicity; conditions: time 3 day, read-out: Activity; how it was run: as §2

SMILES: O=C(CCCCCCNC(=O)C(O)(O)C(F)(F)F)Nc1nc(-c2ccccc2)c(-c2ccccc2)s1
IC50 (HCT-116 [1]): 29.9 µM

SMILES: O=C(CCCCCCNC(=O)C(O)(O)C(F)(F)F)Nc1ccc(S(F)(F)(F)(F)F)cc1
IC50 (HCT-116 [1]): 9.11 µM

SMILES: OC(O)(c1c(F)c(F)c(-n2cc(-c3ccccc3)nn2)c(F)c1F)C(F)(F)F
IC50 (HCT-116 [1]): > 100 µM

SMILES: COc1cc(NC(=O)CCCCCCNC(=O)C(O)(O)C(F)(F)F)cc(OC)c1OC
IC50 (HCT-116 [1]): 14.1 µM

SMILES: COc1ccc2nc(NC(=O)CCCCCCNC(=O)C(O)(O)C(F)(F)F)sc2c1
IC50 (HCT-116 [1]): 7.56 µM

SMILES: O=C(CCCCCCNC(=O)C(O)(O)C(F)(F)F)Nc1nc2ccc(Br)cc2o1
IC50 (HCT-116 [1]): 12.1 µM

SMILES: O=C(CCCCCCNC(=O)C(O)(O)C(F)(F)F)Nc1ccc(Br)cc1
Activity [4]: 2.58% | GI50 [5]: 3.16 µM | TGI [6]: 20.9 µM

SMILES: O=C(CCCCCCNC(=O)C(O)(O)C(F)(F)F)Nc1ccc(Cl)cc1
IC50 (HCT-116 [1]): 4.23 µM | Activity [4]: 15.99% | GI50 [5]: 5.13 µM | TGI [6]: 26.9 µM

SMILES: O=C(CCCCCCNC(=O)C(O)(O)C(F)(F)F)Nc1ccc(-c2ccccc2)cc1
Activity [4]: 2.1% | TGI [6]: 15.1 µM

SMILES: O=C(CCCCCCNC(=O)C(O)C(F)(F)F)Nc1nccs1 (stereo not given)
IC50 (HCT-116 [1]): > 40 µM | Stability [7]: Stable

SMILES: CCOc1ccc(-c2cnc(NC(=O)CCCCCCNC(=O)C(O)(O)C(F)(F)F)s2)cc1
IC50 (HCT-116 [1]): 4.05 µM

SMILES: O=C(CCCCCCNC(=O)C(O)(O)C(F)(F)F)Nc1nc2ccccc2s1
IC50 (HCT-116 [1]): 2.37 µM | IC50 (NCI-H522 [8]): 2.86 µM | IC50 (HT-1080): 2.65 µM | IC50 (HeLa): 1.52 µM | IC50 (U2OS): 1.41 µM | IC50 (MDA-MB-468): 1.31 µM | IC50 (MDA-MB-231): 1.83 µM | Activity [4]: -2.45% | GI50 [5]: 3.39 µM | TGI [6]: 21.4 µM

SMILES: O=C(CCCCCCNC(=O)C(O)(O)C(F)(F)F)Nc1nc2ccc(Cl)cc2s1
IC50 (HCT-116 [1]): 11 µM

SMILES: COc1ccc2sc(NC(=O)CCCCCCNC(=O)C(O)(O)C(F)(F)F)nc2c1
IC50 (HCT-116 [1]): 2.18 µM | IC50 (NCI-H522 [8]): 3.23 µM | IC50 (HT-1080): 2.28 µM | IC50 (U2OS): 3.29 µM | IC50 (MDA-MB-468): 3.65 µM | IC50 (MDA-MB-231): 0.81 µM | Activity [4]: -4.91% | GI50 [5]: 1.23 µM | TGI [6]: 12.3 µM | Activity (HCT-116 [9]): Active

SMILES: O=C(CCCCCCNC(=O)C(O)(O)C(F)(F)F)Nc1ccc(F)cc1F
IC50 (HCT-116 [1]): 18.5 µM

SMILES: COc1ccc(NC(=O)CCCCCCNC(=O)C(O)(O)C(F)(F)F)cc1
IC50 (HCT-116 [1]): 4.52 µM | Activity [4]: 37.09% | IC50 (HCT-116 [10]): 3.13 µM | IC50 (NCI-H522 [11]): 8.05 µM | IC50 at 3 days [12]: > 30 µM | IC50 at 3 days [13]: > 30 µM | Activity (HCT-116 [14]): 10% | Activity (NCI-H522 [15]): 20% | viability at 72 h, 30 µM [16]: > 50% | viability at 72 h, 30 µM [17]: > 80%

The remaining lines, values ahead:

IC50 (HCT-116 [1]): 10.1 µM | Stability [2]: Unstable | Stability [3]: Unstable
SMILES: O=C(CCCCCCC(=O)C(F)(F)F)Nc1ccccc1

IC50 (HCT-116 [1]): > 100 µM
SMILES: C/C(=N\O)C(=O)NCCCCCCC(=O)Nc1ccccc1

IC50 (HCT-116 [1]): > 100 µM
SMILES: NC(=O)C(=O)NCCCCCC(=O)Nc1ccccc1

IC50 (HCT-116 [1]): > 100 µM
SMILES: NC(=O)C(=O)NCCCCC(=O)Nc1ccccc1

IC50 (HCT-116 [1]): 10.1 µM
SMILES: COc1ccccc1NC(=O)CCCCCCNC(=O)C(O)(O)C(F)(F)F

IC50 (HCT-116 [1]): > 40 µM
SMILES: O=C(CCCCCCC(O)C(F)(F)F)Nc1ccccc1 (stereo not given)

IC50 (HCT-116 [1]): 9.14 µM
SMILES: O=C(CCCCCCNC(=O)C(O)(O)C(F)(F)F)Nc1ccccc1

IC50 (HCT-116 [1]): > 40 µM
SMILES: O=C(CCCCCCNC(=O)C(O)(O)C(F)(F)F)Nc1ccc(C(=O)c2ccccc2)cc1

IC50 (HCT-116 [1]): 6.11 µM
SMILES: COc1cccc(NC(=O)CCCCCCNC(=O)C(O)(O)C(F)(F)F)c1

IC50 (HCT-116 [1]): 14.5 µM
SMILES: O=C(CCCCCCNC(=O)C(O)(O)C(F)(F)F)Nc1ccccc1Br

IC50 (HCT-116 [1]): 6.67 µM
SMILES: O=C(CCCCCCNC(=O)C(O)(O)C(F)(F)F)Nc1ccncc1

IC50 (HCT-116 [1]): > 100 µM
SMILES: CC(=O)C(=O)NCCCCCC(=O)Nc1ccccc1

IC50 (HCT-116 [1]): > 100 µM
SMILES: NC(=O)C(=O)NCCCCCCCC(=O)Nc1ccccc1
